A short description of series [1]: Apparent partition coefficients was determined at a pH 7.4 by using the capacity factors of RP-HPLC. Conditions: octanol/water. The format is physicochemical. An outline of the steps: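 Tetraester log Papp estimated from RP-HPLC capacity factors (k'); C8 reversed-phase column, mobile phase 20 mM phosphate buffer pH 6.0/methanol 30:70 v/v; value reported for pH 7.4.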

Series [2] in a line: (§1) Hydrolysis half life against 10% rabbit liver homogenate was determined. The format is ADME, organism-based, Oryctolagus cuniculus. An outline of the steps: (§2)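 Rabbit liver homogenized in ~4 vol isotonic phosphate buffer pH 7.4, spun 9000g 90 min 4 °C, supernatant stored −80 °C. Compound in 1 vol isotonic buffer plus 1 vol preheated 20% homogenate (10% final; initial 1.6–1.8 mM), 37 °C. Samples methanol-deproteinized and analysed by HPLC; kobs and t1/2 derived.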

Series [3] can be described thus: Binding affinity (Kobs) at a pH 7.4 against 50 mM phosphate buffer was determined. An outline of the steps: (§3)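 Chemical hydrolysis: compound (initial 0.9–1.8 mM) in preheated 50 mM phosphate buffer, μ = 0.15, pH 5.0 or 7.4, held at 37 °C. Samples taken at intervals and analysed by HPLC; kobs and t1/2 derived.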
The species entered for a further series is Oryctolagus cuniculus. The experiment in a line: Binding constant (Kobs) against 10% rabbit liver homogenate was determined. The format is ADME. An outline of the steps: as §2
The nature of series [4]: Hydrolysis half life at pH 7.4 against 50 mM phosphate buffer was determined. Format: ADME. Put shortly:
as §3

The species entered for another series is Homo sapiens. Put plainly: Binding affinity (Kobs) against 80% human Serum esterase was determined. Put shortly:
(§4)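 Compound dissolved in 1 vol phosphate buffer (50 mM, μ = 0.15, pH 7.4, 37 °C), then 4 vol preheated human serum added (80% serum; initial 1.4–1.7 mM); 37 °C water bath. Samples taken at intervals, deproteinized with equal volume methanol, centrifuged; supernatant dried and redissolved in mobile-phase buffer, or injected directly if labile. HPLC; kobs and t1/2 derived.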

Series [5] in a line: Hydrolysis half life at pH 5.0 against 50 mM phosphate buffer was determined. Format: ADME. An outline of the steps:
as §3

Series [6] in a line: Binding affinity (Kobs) at a pH 5.0 against 50 mM phosphate buffer was determined. Put shortly:
as §3

The nature of series [7]: as §1. Format: tissue-based. Put shortly:
as §2

A short description of series [8]: Hydrolysis half life against 80% human serum was determined. Format: ADME. Put shortly: as §4

SMILES strings stand for the structures.

As usually defined, the chromatographic logD is a lipophilicity value derived from retention on a column. For `CC(C)(C)C(=O)OCOP(=O)(OCOC(=O)C(C)(C)C)C(Cl)(Cl)P(=O)(OCOC(=O)C(C)(C)C)OCOC(=O)C(C)(C)C`, the chromatographic logD in series [1] was determined as 7.4.

Broadly, the half-life is the time needed for the level to fall by half in the phase considered. For the compound `C1CCNCC1.C1CCNCC1.CC(C)(C)C(=O)OCOP(=O)(O)C(Cl)(Cl)P(=O)(O)OCOC(=O)C(C)(C)C`, the values for the half-life in [2] and in [4] were 0.233 h and 0.783 h, respectively. Further, the chromatographic logD in series [1] is -2.13. The k obs in series [3] was determined as 1.67e-07 s⁻¹. This compound registered a K obs in the series filed under Oryctolagus cuniculus of 0.51 min⁻¹.

`CC(C)(C)C(=O)OCOP(=O)(O)C(Cl)(Cl)P(=O)(OCOC(=O)C(C)(C)C)OCOC(=O)C(C)(C)C`: the k obs in the series filed under Homo sapiens is 0.000149 s⁻¹; in [6], 0.000117 s⁻¹; in [3], 0.000113 s⁻¹. For the same compound, the half-life in [5] turned out to be 1.65 h; in series [8] it was 1.3 h; in series [4], 1.7 h. The chromatographic logD in [1] is 1.56. Moreover, the K obs in the series listed under Oryctolagus cuniculus amounted to 0.65 min⁻¹. Moreover, in series [7], the T1/2 was determined as 1.1 min.

(Values after ChEMBL document CHEMBL1132494, “Bisphosphonate prodrugs: synthesis and in vitro evaluation of novel acyloxyalkyl esters of clodronic acid” (J Med Chem, 1999).)
